# Data reported in ChEMBL document CHEMBL1127554, “Design, synthesis, and study of 9-substituted ellipticine and 2-methylellipticinium analogues as potential CNS-selective antitumor agents” (1994).
# Columns and labels:
# Tumor Cell line [1] = assay: GI50 was measured In vitro as the ratio of the mean activity for all non-CNS tumor cell lines over the mean activity of the CNS tumor subpanel (eight cell lines); type: functional, Homo sapiens
# Method in brief: (§1)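 Ratio of the mean activity (μM) over all non-CNS tumour cell lines (ca. 40-50 lines) to the mean activity (μM) of the CNS subpanel (eight lines). Activity was taken from PG vs log concentration curves: GI50 at PG +50%, TGI at PG 0%.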
# Tumor Cell line [2] = assay: LC50 was measured In vitro as the ratio of the mean activity for all non-CNS tumor cell lines over the mean activity of the CNS tumor subpanel (eight cell lines); type: functional, Homo sapiens
# Method in brief: (§2)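 Same PG dose-response panel. LC50 (μM) is averaged separately over the non-CNS lines (ca. 40-50 lines) and the CNS subpanel (eight lines). The ratio is the non-CNS mean divided by the CNS mean.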
# Tumor Cell line [3] = assay: LC50 was given In vitro as -50% percent growth (PG), measured as concentration of compound required to inhibit disease oriented human tumor cell line panels; Value ranges from 4.68-100; type: functional; conditions: read-out: LC50 (the source's name)
# Method in brief: (§3)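 Human tumor cell line panel tested in vitro. Percent growth (PG) plotted against log drug concentration to give dose-response curves. LC50 is the concentration where PG equals -50%; GI50 and TGI are taken at +50% and 0%. Values are means across the full panel, with values beyond the tested limits (> or <) included in the mean.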
# Tumor Cell line [4] = assay: TGI was measured In vitro as the ratio of the mean activity for all non-CNS tumor cell lines over the mean activity of the CNS tumor subpanel (eight cell lines); type: functional, Homo sapiens; method in brief: as §1
# Tumor Cell line [5] = assay: LC50 was given In vitro as -50% percent growth (PG), measured as concentration of compound required to inhibit disease oriented human tumor cell line panels; Value ranges from 67.61->100; type: functional; conditions: read-out: LC50 (the source's name); method in brief: as §3
# Tumor Cell line [6] = assay: GI50 was given In vitro as +50% percent growth (PG), measured as concentration of compound required to inhibit disease oriented human tumor cell line panels; Value ranges from 0.23-29.5; type: functional
# Method in brief: (§4)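 Human tumour cell line panel; percent growth plotted against log drug concentration to give dose-response curves. GI50 is the concentration giving PG +50%, and TGI the concentration giving PG 0%. Values are mean inhibitory concentrations over the entire panel. PG values at either limit (> or <) are included in the mean.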
# Tumor Cell line [7] = assay: TGI was given In vitro as 0% percent growth (PG), measured as concentration of compound required to inhibit disease oriented human tumor cell line panels; Value ranges from 0.65->100; type: functional
# Tumor Cell line [8] = assay: LC50 was given In vitro as -50% percent growth (PG), measured as concentration of compound required to inhibit disease oriented human tumor cell line panels; Value ranges from 5.6->100; type: functional; conditions: read-out: LC50 (the source's name)
# Tumor Cell line [9] = assay: GI50 was given In vitro as +50% percent growth (PG), measured as concentration of compound required to inhibit disease oriented human tumor cell line panels; Value ranges from 0.19->100; type: functional
# Tumor Cell line [10] = assay: TGI was given In vitro as 0% percent growth (PG), measured as concentration of compound required to inhibit disease oriented human tumor cell line panels; Value ranges from 0.30->100; type: functional
# Tumor Cell line [11] = assay: LC50 was given In vitro as -50% percent growth (PG), measured as concentration of compound required to inhibit disease oriented human tumor cell line panels; Value ranges from 1.20->100; type: functional; conditions: read-out: LC50 (the source's name)
# Tumor Cell line [12] = assay: GI50 was given In vitro as +50% percent growth (PG), measured as concentration of compound required to inhibit disease oriented human tumor cell line panels; Value ranges from 0.02->100; type: functional; method in brief: as §4
# [13] = GI50 was measured in vitro as the ratio of the mean activity for all non-CNS tumor cell lines over the mean activity of the CNS tumor subpanel (eight cell lines); type: functional; method in brief: as §1
# [14] = LC50 was measured in vitro as the ratio of the mean activity for all non-CNS tumor cell lines over the mean activity of the CNS tumor subpanel (eight cell lines); type: functional; method in brief: as §2
# Tumor Cell line [15] = assay: LC50 was given in vitro as -50% percent growth (PG), measured as concentration of compound required to inhibit disease oriented human tumor cell line panels; Value ranges from 5.50->100; type: functional; conditions: read-out: LC50 (the source's name); method in brief: as §3
# Tumor Cell line [16] = assay: TGI was given in vitro as 0% percent growth (PG), measured as concentration of compound required to inhibit disease oriented human tumor cell line panels; Value ranges from 2.95-54.95; type: functional; method in brief: as §4
# [17] = TGI was measured in vitro as the ratio of the mean activity for all non-CNS tumor cell lines over the mean activity of the CNS tumor subpanel (eight cell lines); type: functional; method in brief: as §1
# Tumor Cell line [18] = assay: GI50 was given in vitro as +50% percent growth (PG), measured as concentration of compound required to inhibit disease oriented human tumor cell line panels; Value ranges from 1.58-11.22; type: functional; method in brief: as §4
# Tumor Cell line [19] = assay: LC50 was given In vitro as -50% percent growth (PG), measured as concentration of compound required to inhibit disease oriented human tumor cell line panels; Value ranges from 8.13->76; type: functional; conditions: read-out: LC50 (the source's name); method in brief: as §3
# Tumor Cell line [20] = assay: GI50 was given In vitro as +50% percent growth (PG), measured as concentration of compound required to inhibit disease oriented human tumor cell line panels; Value ranges from 1.38-15.14; type: functional; method in brief: as §4
# Tumor Cell line [21] = assay: TGI was given In vitro as 0% percent growth (PG), measured as concentration of compound required to inhibit disease oriented human tumor cell line panels; Value ranges from 3.24-37.15; type: functional; method in brief: as §4
# Tumor Cell line [22] = assay: LC50 was given In vitro as -50% percent growth (PG), measured as concentration of compound required to inhibit disease oriented human tumor cell line panels; Value ranges from 12.30->100; type: functional; conditions: read-out: LC50 (the source's name); method in brief: as §3
# Tumor Cell line [23] = assay: GI50 was given In vitro as +50% percent growth (PG), measured as concentration of compound required to inhibit disease oriented human tumor cell line panels; Value ranges from 0.62-2.95; type: functional; method in brief: as §4
# Tumor Cell line [24] = assay: GI50 was given In vitro as +50% percent growth (PG), measured as concentration of compound required to inhibit disease oriented human tumor cell line panels; Value ranges from 0.22-52.48; type: functional; method in brief: as §4
# Tumor Cell line [25] = assay: LC50 was given In vitro as -50% percent growth (PG), measured as concentration of compound required to inhibit disease oriented human tumor cell line panels; type: functional; conditions: read-out: LC50 (the source's name); method in brief: as §3
# Tumor Cell line [26] = assay: GI50 was given In vitro as +50% percent growth (PG), measured as concentration of compound required to inhibit disease oriented human tumor cell line panels; Value ranges from 0.51-12.88; type: functional; method in brief: as §4
# Tumor Cell line [27] = assay: LC50 was given In vitro as -50% percent growth (PG), measured as concentration of compound required to inhibit disease oriented human tumor cell line panels; Value ranges from 22.91->55; type: functional; conditions: read-out: LC50 (the source's name); method in brief: as §3
smiles,measurement,setting,value
CCOc1ccc2[nH]c3c(C)c4ccncc4c(C)c3c2c1,GI50 ratio,Tumor Cell line [1],0.89
same,LC50 ratio,Tumor Cell line [2],1.7
same,CC50,Tumor Cell line [3],> 8.32 µM
same,TGI ratio,Tumor Cell line [4],1.32
CC(=O)[O-].Cc1c2cc[n+](C)cc2c(C)c2c1[nH]c1ccc(Oc3ccccc3)cc12,CC50,Tumor Cell line [5],> 97.7 µM
same,GI50,Tumor Cell line [6],1.82 µM
same,GI50 ratio,Tumor Cell line [1],3.48
same,TGI ratio,Tumor Cell line [4],3.06
CC(=O)[O-].CCOc1ccc2[nH]c3c(C)c4cc[n+](C)cc4c(C)c3c2c1,GI50 ratio,Tumor Cell line [1],5.92
same,TGI,Tumor Cell line [7],> 19.5 µM
same,CC50,Tumor Cell line [8],> 74.1 µM
same,GI50,Tumor Cell line [9],> 2.34 µM
same,TGI ratio,Tumor Cell line [4],7.08
CC(=O)[O-].COc1ccc2[nH]c3c(C)c4cc[n+](C)cc4c(C)c3c2c1,TGI,Tumor Cell line [10],> 14.8 µM
same,GI50 ratio,Tumor Cell line [1],16.7
same,CC50,Tumor Cell line [11],> 49 µM
same,GI50,Tumor Cell line [12],> 1.86 µM
same,TGI ratio,Tumor Cell line [4],33.9
Cc1c2ccncc2c(C)c2c1[nH]c1ccc(OC(C)(C)C)cc12,GI50 ratio,[13],1.1
same,LC50 ratio,[14],0.98 µM
same,CC50,Tumor Cell line [15],> 32.4 µM
same,TGI,Tumor Cell line [16],7.24 µM
same,TGI ratio,[17],1.17
same,GI50,Tumor Cell line [18],2.57 µM
Cc1c2ccncc2c(C)c2c1[nH]c1ccc(O)c(OCC(F)(F)F)c12,CC50,Tumor Cell line [19],> 42.7 µM
same,GI50 ratio,Tumor Cell line [1],1.07
same,GI50,Tumor Cell line [20],5.89 µM
same,TGI,Tumor Cell line [21],15.8 µM
same,TGI ratio,Tumor Cell line [4],0.98
Cc1c2cc[n+](C)cc2c(C)c2c1[nH]c1ccc(OCC(F)(F)F)cc12.[I-],GI50 ratio,Tumor Cell line [1],6.26
same,CC50,Tumor Cell line [22],> 79.4 µM
same,GI50,Tumor Cell line [23],1.58 µM
same,TGI ratio,Tumor Cell line [4],9.11
CC(=O)[O-].Cc1c2cc[n+](C)cc2c(C)c2c1[nH]c1ccc(OCC(F)(F)F)cc12,GI50,Tumor Cell line [24],3.47 µM
same,GI50 ratio,Tumor Cell line [1],12.9
same,CC50,Tumor Cell line [25],> 100 µM
same,TGI ratio,Tumor Cell line [4],13.7
Cc1c2cc[n+](C)cc2c(C)c2c1[nH]c1ccc(O)c(OCC(F)(F)F)c12.[I-],GI50 ratio,Tumor Cell line [1],5.65
same,GI50,Tumor Cell line [26],2.24 µM
same,LC50 ratio,Tumor Cell line [2],1.35
same,CC50,Tumor Cell line [27],> 50.1 µM
same,TGI ratio,Tumor Cell line [4],3.89
